PMC6634314 (Cell chemical biology, 2019)

Legend:
PRKDC = assay: MIB washout assay; assay type: binding, Human; conditions: H23 cells, 1 μM 4h, MIB pulldown ratio SM1-71/SM1-71-R
PIP5K1A = assay: MIB washout assay; assay type: binding, Human; conditions: H23 cells, 1 μM 4h, MIB pulldown ratio SM1-71/SM1-71-R
LYN = assay: MIB washout assay; assay type: binding, Human; conditions: H23 cells, 1 μM 4h, MIB pulldown ratio SM1-71/SM1-71-R
CSNK1G3 = assay: MIB washout assay; assay type: binding, Human; conditions: H23 cells, 1 μM 4h, MIB pulldown ratio SM1-71/SM1-71-R
SRC = SRC (Homo sapiens, UniProt P12931); assay: mass shift assay; assay type: binding; conditions: incubated 4 and 24h
Outline: (§1)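 Kinase protein at 0.12 mM in 10 mM HEPES pH 7.5, 500 mM NaCl, incubated with 0.2 mM test compound at 4°C for 4 h and 24 h. Samples were diluted in 0.1% formic acid and desalted on a C3 pre-column. ESI-TOF was run in positive mode at 120 V, and intact mass was obtained by deconvolution to detect the adduct.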

GAK = target: T1, GAK (Homo sapiens, UniProt O14976); assay: MIB dose-dependent kinase inhibition assay; assay type: binding; conditions: read-out: IC50 in the MIB assay, H23 cell lysate, overnight 4°C
T1 sequence (O14976 1-1311): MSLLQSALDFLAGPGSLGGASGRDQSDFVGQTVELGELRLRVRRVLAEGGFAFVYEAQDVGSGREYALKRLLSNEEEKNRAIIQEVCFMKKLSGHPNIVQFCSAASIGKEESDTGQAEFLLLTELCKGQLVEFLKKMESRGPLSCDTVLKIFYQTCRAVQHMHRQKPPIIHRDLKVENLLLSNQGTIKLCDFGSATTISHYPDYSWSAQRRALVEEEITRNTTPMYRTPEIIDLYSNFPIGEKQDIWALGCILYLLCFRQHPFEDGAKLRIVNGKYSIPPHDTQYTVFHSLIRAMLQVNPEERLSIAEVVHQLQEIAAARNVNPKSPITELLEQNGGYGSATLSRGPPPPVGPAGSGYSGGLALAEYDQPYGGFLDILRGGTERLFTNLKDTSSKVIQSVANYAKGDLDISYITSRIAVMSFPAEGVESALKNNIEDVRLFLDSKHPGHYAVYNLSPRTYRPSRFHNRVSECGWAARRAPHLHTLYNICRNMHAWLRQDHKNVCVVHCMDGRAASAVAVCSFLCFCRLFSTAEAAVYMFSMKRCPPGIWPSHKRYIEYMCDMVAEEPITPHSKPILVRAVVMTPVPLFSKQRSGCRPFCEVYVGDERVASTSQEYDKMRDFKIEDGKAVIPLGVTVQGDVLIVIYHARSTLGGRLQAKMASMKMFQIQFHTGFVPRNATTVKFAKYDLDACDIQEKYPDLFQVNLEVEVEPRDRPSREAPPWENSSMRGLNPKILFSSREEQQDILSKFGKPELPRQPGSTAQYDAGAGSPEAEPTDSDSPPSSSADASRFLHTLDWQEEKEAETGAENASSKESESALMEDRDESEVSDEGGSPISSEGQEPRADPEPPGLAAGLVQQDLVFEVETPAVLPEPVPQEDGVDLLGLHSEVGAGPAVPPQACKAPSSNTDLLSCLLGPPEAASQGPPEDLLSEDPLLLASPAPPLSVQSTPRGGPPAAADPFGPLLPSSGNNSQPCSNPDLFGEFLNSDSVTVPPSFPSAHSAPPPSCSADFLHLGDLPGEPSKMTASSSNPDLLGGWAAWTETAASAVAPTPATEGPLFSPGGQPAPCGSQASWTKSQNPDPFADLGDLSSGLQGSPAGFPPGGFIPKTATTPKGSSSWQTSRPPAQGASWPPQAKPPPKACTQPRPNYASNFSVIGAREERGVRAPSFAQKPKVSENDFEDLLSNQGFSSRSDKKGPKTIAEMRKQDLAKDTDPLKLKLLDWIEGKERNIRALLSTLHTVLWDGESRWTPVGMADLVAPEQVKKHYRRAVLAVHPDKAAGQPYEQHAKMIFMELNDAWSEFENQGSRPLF

WEE1 = assay: MIB washout assay; assay type: binding, Human; conditions: H23 cells, 1 μM 4h, MIB pulldown ratio SM1-71/SM1-71-R
EPHA2 = assay: MIB washout assay; assay type: binding, Human; conditions: H23 cells, 1 μM 4h, MIB pulldown ratio SM1-71/SM1-71-R
TGFBR2 = assay: MIB washout assay; assay type: binding, Human; conditions: H23 cells, 1 μM 4h, MIB pulldown ratio SM1-71/SM1-71-R
GSK3B = GSK3B (Homo sapiens, UniProt P49841); assay: mass shift assay; assay type: binding; conditions: incubated 4 and 24h
Outline: as §1

AGK = assay: MIB washout assay; assay type: binding, Human; conditions: H23 cells, 1 μM 4h, MIB pulldown ratio SM1-71/SM1-71-R
BMP2K = BMP2K (Homo sapiens, UniProt Q9NSY1); assay: MIB washout assay; assay type: binding; conditions: H23 cells, 1 μM 4h, MIB pulldown ratio SM1-71/SM1-71-R
MAP2K2 = assay: MIB washout assay; assay type: binding, Human; conditions: H23 cells, 1 μM 4h, MIB pulldown ratio SM1-71/SM1-71-R
MAP3K1 = assay: MIB washout assay; assay type: binding, Human; conditions: H23 cells, 1 μM 4h, 0h post-washout, MIB pulldown ratio SM1-71/SM1-71-R
Calu-6-KRAS^Q61K = assay: proliferation assay; assay type: cell-based, Human; conditions: Calu-6-KRAS^Q61K cells (Fig. S2)
Outline: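 NSCLC lines were mycoplasma-tested and treated with various concentrations of test compound for 72 h. Cell viability was then measured by CellTiter-Glo luminescence.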

CDK9 = assay: MIB washout assay; assay type: binding, Human; conditions: H23 cells, 1 μM 4h, MIB pulldown ratio SM1-71/SM1-71-R
MARK2 = assay: MIB washout assay; assay type: binding, Human; conditions: H23 cells, 1 μM 4h, MIB pulldown ratio SM1-71/SM1-71-R
43 recombinant kinases = assay: thermal stability shift assay; assay type: binding; conditions: 21 of 43 recombinant kinases; protein 2 μM, inhibitor 10 μM
TK2 = assay: MIB washout assay; assay type: binding, Human; conditions: H23 cells, 1 μM 4h, MIB pulldown ratio SM1-71/SM1-71-R
PKMYT1 = assay: MIB washout assay; assay type: binding, Human; conditions: H23 cells, 1 μM 4h, MIB pulldown ratio SM1-71/SM1-71-R
AAK1 = AAK1 (Homo sapiens, UniProt Q2M2I8); assay: MIB washout assay; assay type: binding; conditions: H23 cells, 1 μM 4h, MIB pulldown ratio SM1-71/SM1-71-R
MAP2K1 = MAP2K1 (Homo sapiens, UniProt Q02750); assay: mass shift assay; assay type: binding; conditions: incubated 4 and 24h
Outline: as §1

Sequence of BMP2K (Q9NSY1 whole entry): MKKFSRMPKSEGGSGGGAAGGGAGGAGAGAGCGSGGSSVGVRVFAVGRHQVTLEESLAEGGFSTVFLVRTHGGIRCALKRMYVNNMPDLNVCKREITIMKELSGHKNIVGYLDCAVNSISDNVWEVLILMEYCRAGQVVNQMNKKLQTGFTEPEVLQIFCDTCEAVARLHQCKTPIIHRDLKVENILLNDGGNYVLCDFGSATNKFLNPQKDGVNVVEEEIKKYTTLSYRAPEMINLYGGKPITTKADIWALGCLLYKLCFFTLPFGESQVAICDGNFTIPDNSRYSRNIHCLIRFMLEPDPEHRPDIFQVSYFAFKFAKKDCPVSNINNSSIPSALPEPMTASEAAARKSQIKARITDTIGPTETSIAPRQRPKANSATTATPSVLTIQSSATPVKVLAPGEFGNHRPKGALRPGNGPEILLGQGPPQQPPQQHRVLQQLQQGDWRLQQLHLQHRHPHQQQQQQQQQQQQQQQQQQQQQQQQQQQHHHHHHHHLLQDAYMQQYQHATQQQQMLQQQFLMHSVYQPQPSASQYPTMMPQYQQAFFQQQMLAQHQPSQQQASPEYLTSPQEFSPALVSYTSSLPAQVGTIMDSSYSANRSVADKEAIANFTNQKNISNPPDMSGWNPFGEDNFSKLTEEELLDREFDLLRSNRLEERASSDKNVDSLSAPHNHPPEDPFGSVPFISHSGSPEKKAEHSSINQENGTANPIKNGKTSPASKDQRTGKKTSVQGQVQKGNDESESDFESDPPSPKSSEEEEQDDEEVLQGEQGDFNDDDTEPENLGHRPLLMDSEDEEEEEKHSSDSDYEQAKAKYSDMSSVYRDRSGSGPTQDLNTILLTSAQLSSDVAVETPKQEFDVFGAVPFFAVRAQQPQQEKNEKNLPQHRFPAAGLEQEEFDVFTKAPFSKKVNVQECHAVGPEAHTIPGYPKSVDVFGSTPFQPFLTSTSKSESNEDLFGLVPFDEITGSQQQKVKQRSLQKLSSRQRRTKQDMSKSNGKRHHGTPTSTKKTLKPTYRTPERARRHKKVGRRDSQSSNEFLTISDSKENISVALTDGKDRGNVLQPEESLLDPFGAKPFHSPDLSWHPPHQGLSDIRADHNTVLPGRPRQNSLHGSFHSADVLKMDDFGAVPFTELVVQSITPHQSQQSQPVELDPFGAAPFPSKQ
Sequence of AAK1 (Q2M2I8 whole entry): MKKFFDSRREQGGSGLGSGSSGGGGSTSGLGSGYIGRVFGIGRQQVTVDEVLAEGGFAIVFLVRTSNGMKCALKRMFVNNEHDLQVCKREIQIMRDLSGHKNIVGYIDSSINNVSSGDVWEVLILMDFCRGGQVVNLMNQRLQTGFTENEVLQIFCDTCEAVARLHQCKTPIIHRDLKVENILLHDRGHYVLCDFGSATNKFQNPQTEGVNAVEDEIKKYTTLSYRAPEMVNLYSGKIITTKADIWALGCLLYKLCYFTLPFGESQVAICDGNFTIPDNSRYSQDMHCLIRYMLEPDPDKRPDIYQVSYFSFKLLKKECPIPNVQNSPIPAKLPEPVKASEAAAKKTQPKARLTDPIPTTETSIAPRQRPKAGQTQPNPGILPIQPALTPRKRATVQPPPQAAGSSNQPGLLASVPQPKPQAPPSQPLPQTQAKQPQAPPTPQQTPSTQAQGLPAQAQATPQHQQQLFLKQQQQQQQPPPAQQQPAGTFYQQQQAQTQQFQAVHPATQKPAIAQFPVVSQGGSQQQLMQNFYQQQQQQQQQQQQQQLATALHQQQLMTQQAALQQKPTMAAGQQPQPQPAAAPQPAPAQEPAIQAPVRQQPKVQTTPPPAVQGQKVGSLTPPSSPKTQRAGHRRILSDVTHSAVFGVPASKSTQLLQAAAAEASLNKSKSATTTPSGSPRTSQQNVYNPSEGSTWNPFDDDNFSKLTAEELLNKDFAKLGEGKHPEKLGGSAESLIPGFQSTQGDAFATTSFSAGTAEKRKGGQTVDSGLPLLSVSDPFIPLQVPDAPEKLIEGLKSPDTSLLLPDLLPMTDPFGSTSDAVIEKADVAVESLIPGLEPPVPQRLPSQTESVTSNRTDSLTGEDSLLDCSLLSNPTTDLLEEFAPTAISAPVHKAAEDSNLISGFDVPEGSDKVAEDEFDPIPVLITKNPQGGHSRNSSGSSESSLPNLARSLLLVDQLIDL
Sequence of MAP2K1 (Q02750 whole entry, species assumed): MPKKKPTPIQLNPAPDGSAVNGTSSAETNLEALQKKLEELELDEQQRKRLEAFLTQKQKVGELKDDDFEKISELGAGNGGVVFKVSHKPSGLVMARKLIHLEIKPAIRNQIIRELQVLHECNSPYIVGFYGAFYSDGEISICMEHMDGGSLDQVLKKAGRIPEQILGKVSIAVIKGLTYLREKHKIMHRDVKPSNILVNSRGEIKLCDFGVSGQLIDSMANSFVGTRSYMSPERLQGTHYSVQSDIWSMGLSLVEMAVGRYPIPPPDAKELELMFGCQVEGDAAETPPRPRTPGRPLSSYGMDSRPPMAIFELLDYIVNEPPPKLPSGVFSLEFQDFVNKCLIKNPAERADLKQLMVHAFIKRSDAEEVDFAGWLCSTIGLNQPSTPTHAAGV
Sequence of GSK3B (P49841 whole entry, species assumed): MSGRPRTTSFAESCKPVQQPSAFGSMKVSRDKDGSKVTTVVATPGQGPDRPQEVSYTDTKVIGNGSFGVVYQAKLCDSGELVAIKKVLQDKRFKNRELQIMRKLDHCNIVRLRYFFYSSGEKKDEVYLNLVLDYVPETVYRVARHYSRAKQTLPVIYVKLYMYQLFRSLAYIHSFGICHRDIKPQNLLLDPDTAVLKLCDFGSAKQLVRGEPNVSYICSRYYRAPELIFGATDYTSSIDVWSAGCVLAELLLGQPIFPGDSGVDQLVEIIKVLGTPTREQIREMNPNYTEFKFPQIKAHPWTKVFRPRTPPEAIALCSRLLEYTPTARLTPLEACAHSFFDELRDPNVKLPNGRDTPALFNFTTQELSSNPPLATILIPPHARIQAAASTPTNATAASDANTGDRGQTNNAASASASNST
Sequence of SRC (P12931 whole entry, species assumed): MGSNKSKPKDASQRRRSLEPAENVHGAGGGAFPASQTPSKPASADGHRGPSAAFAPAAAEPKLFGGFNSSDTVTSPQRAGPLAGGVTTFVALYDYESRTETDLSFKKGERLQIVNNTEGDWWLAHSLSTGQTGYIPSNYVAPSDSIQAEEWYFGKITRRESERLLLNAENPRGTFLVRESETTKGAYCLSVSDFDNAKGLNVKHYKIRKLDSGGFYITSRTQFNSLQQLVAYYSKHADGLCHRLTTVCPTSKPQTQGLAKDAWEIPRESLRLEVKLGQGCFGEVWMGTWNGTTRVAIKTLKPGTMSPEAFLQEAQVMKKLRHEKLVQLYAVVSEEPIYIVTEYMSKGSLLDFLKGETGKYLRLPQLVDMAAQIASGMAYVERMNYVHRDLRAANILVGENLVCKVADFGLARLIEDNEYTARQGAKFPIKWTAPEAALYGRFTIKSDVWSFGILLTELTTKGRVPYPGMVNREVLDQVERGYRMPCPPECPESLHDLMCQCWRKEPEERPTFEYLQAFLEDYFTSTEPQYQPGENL

**Q.** Which BI-0h (PRKDC; 0h post-washout) does the source give for `C=CC(=O)Nc1ccccc1Nc1nc(Nc2ccc(N3CCN(C)CC3)cc2)ncc1Cl` [SM1-71] here?
**A.** Its BI-0h is 0.76.

**Q.** What about the BI-6h (PRKDC; 6h post-washout) of the same compound?
**A.** The BI-6h was 0.77.

**Q.** What about the BI-0h (PIP5K1A; 0h post-washout) of the same compound?
**A.** The BI-0h was 0.56.

**Q.** What about the BI-6h (PIP5K1A; 6h post-washout) of the same compound?
**A.** Its BI-6h is 0.75.

**Q.** What about the BI-0h (LYN; 0h post-washout) of the same compound?
**A.** The BI-0h was 1.1.

**Q.** What about the BI-6h (LYN; 6h post-washout) of the same compound?
**A.** Its BI-6h is 0.79.

**Q.** And the BI-0h (CSNK1G3; 0h post-washout)?
**A.** The BI-0h was 0.77.

**Q.** And the BI-6h (CSNK1G3; 6h post-washout)?
**A.** Its BI-6h is 0.75.

**Q.** What about the “covalent adduct formation (mass shift)” value (SRC) of the same compound?
**A.** The value was “formed covalent adducts”.

**Q.** And the IC50 (GAK)?
**A.** The IC50 was < 10 nM.

**Q.** What about the BI-0h (WEE1; 0h post-washout) of the same compound?
**A.** The BI-0h was 0.98.

**Q.** What about the BI-6h (WEE1; 6h post-washout) of the same compound?
**A.** Its BI-6h is 0.63.

**Q.** What about the BI-0h (EPHA2; 0h post-washout) of the same compound?
**A.** The BI-0h was 0.71.

**Q.** And the BI-6h (EPHA2; 6h post-washout)?
**A.** Its BI-6h is 0.49.

**Q.** And the BI-0h (TGFBR2; 0h post-washout)?
**A.** The BI-0h was 0.53.

**Q.** What about the BI-6h (TGFBR2; 6h post-washout) of the same compound?
**A.** The BI-6h was 0.6.

**Q.** And the “covalent adduct formation (mass shift)” value (GSK3B)?
**A.** The value was “formed covalent adducts”.

**Q.** What about the BI-0h (AGK; 0h post-washout) of the same compound?
**A.** The BI-0h was 0.66.

**Q.** What about the BI-6h (AGK; 6h post-washout) of the same compound?
**A.** Its BI-6h is 0.5.

**Q.** And the BI-0h (BMP2K; 0h post-washout)?
**A.** The BI-0h was 0.23.

**Q.** What about the BI-6h (BMP2K; 6h post-washout) of the same compound?
**A.** The BI-6h was 0.27.

**Q.** What about the BI-0h (MAP2K2; 0h post-washout) of the same compound?
**A.** The BI-0h was 0.03.

**Q.** What about the BI-6h (MAP2K2; 6h post-washout) of the same compound?
**A.** The BI-6h was 0.18.

**Q.** And the BI-0h (MAP3K1)?
**A.** The BI-0h was 0.2.

**Q.** And the growth inhibitory effects (Calu-6-KRAS^Q61K)?
**A.** The growth inhibitory effects was “strong growth inhibitory effects”.

**Q.** And the BI-0h (CDK9; 0h post-washout)?
**A.** The BI-0h was 0.46.

**Q.** What about the BI-6h (CDK9; 6h post-washout) of the same compound?
**A.** Its BI-6h is 0.96.

**Q.** What about the BI-0h (MARK2; 0h post-washout) of the same compound?
**A.** The BI-0h was 0.74.

**Q.** And the BI-6h (MARK2; 6h post-washout)?
**A.** Its BI-6h is 1.13.

**Q.** And the ΔTm shifts (43 recombinant kinases)?
**A.** The ΔTm shifts was > 6 °C.

**Q.** And the BI-0h (TK2; 0h post-washout)?
**A.** Its BI-0h is 0.83.

**Q.** And the BI-6h (TK2; 6h post-washout)?
**A.** Its BI-6h is 0.95.

**Q.** What about the BI-0h (PKMYT1; 0h post-washout) of the same compound?
**A.** The BI-0h was 0.47.

**Q.** And the BI-6h (PKMYT1; 6h post-washout)?
**A.** The BI-6h was 0.8.

**Q.** And the BI-0h (AAK1; 0h post-washout)?
**A.** Its BI-0h is 0.27.

**Q.** What about the BI-6h (AAK1; 6h post-washout) of the same compound?
**A.** Its BI-6h is 0.32.

**Q.** What about the “covalent adduct formation (mass shift)” value (MAP2K1) of the same compound?
**A.** Its value is “formed covalent adducts”.
